Assay results published in ChEMBL document CHEMBL1687913, “Structure-activity relationship, conformational and biological studies of temporin L analogues” (J Med Chem, 2011).
Values after ≈ are worked out from the molar mass of the structure shown.

What was measured:
Acinetobacter baumannii = experiment: Antibacterial activity against Acinetobacter baumannii ATCC 19606 after 18 to 20 hrs by microbroth dilution method; type: functional
How it was run: (§1)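 CLSI microbroth dilution, adapted. Mid-log bacteria, 2 × 10^6 CFU/mL in Mueller-Hinton broth, mixed 1:1 with MH broth holding peptide in serial 2-fold dilutions in 20% ethanol (0.75-48 μM). Incubated 18-20 h at 37 °C; growth read as A600. MIC is the lowest concentration giving 100% growth inhibition.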

Pseudomonas aeruginosa [1] = experiment: Antibacterial activity against Pseudomonas aeruginosa ATCC 15692 after 18 to 20 hrs by microbroth dilution method; type: functional; how it was run: as §1
Escherichia coli [2] = experiment: Antibacterial activity against Escherichia coli D21 after 18 to 20 hrs by microbroth dilution method; type: functional; how it was run: as §1
[3] = Toxicity in human erythrocytes assessed as hemolysis at 24 uM after 40 mins; type: cell-based, Erythrocyte; details: read-out: Activity
How it was run: (§2)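 Human red blood cells suspended in 0.9% (w/v) NaCl and incubated 40 min at 37 °C with gentle mixing with serial 2-fold peptide dilutions (peptide predissolved in 20% ethanol). Spun 5 min at 900g; supernatant read at 415 nm. Cells lysed in distilled water set the 100% lysis reference.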

Streptococcus pyogenes = experiment: Antibacterial activity against Streptococcus pyogenes ATCC 21547 after 18 to 20 hrs by microbroth dilution method; type: functional; how it was run: as §1
Acinetobacter junii = experiment: Antibacterial activity against […] Acinetobacter junii RT-4 after 18 to 20 hrs by microbroth dilution method; type: functional; how it was run: as §1
Candida albicans = experiment: Antifungal activity against Candida albicans ATCC 10231 after 18 to 20 hrs by microbroth dilution method; type: functional
How it was run: (§3)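 Yeasts tested by adapted CLSI microbroth dilution in Winge medium. Peptide given in serial 2-fold dilutions (0.75-48 μM, made in 20% ethanol). Incubation 18-20 h at 30 °C, read at A600. MIC taken as the concentration giving complete (100%) growth inhibition.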

Enterococcus faecalis = experiment: Antibacterial activity against Enterococcus faecalis ATCC 29212 after 18 to 20 hrs by microbroth dilution method; type: functional; how it was run: as §1
[4] = tested on: Schizosaccharomyces pombe; experiment: Antifungal activity against Schizosaccharomyces pombe after 18 to 20 hrs by microbroth dilution method; type: functional; how it was run: as §3
[5] = Toxicity in human erythrocytes assessed as hemolysis at 12 uM after 40 mins; type: cell-based, Erythrocyte; details: read-out: Activity; how it was run: as §2
Pseudomonas aeruginosa [6] = experiment: Antibacterial activity against Pseudomonas aeruginosa ATCC 27853 after 18 to 20 hrs by microbroth dilution method; type: functional; how it was run: as §1
[7] = tested on: Yersinia pseudotuberculosis; experiment: Antibacterial activity against Yersinia pseudotuberculosis YPIII after 18 to 20 hrs by microbroth dilution method; type: functional
How it was run: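 Broth microdilution adapted from CLSI. Mid-log bacteria at 2 × 10^6 CFU/mL in Mueller-Hinton broth were mixed 1:1 with MH broth containing peptide in serial 2-fold dilutions (peptide in 20% ethanol), 0.75-48 μM. Plates were incubated 18-20 h at 37 °C and growth was read as A600. MIC is the concentration giving 100% growth inhibition.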

Staphylococcus capitis = experiment: Antibacterial activity against Staphylococcus capitis after 18 to 20 hrs by microbroth dilution method; type: functional; how it was run: as §1
[8] = tested on: Staphylococcus epidermidis; experiment: Antibacterial activity against Staphylococcus epidermidis ATCC 12228 after 18 to 20 hrs by microbroth dilution method; type: functional; how it was run: as §1
Staphylococcus aureus [9] = experiment: Antibacterial activity against Staphylococcus aureus Cowan I after 18 to 20 hrs by microbroth dilution method; type: functional; how it was run: as §1
[10] = Toxicity in human erythrocytes assessed as hemolysis at 6 uM after 40 mins; type: cell-based, Erythrocyte; details: read-out: Activity; how it was run: as §2
Pseudomonas syringae = experiment: Antibacterial activity against Pseudomonas syringae pv tobaci after 18 to 20 hrs by microbroth dilution method; type: functional; how it was run: as §1
[11] = Toxicity in human erythrocytes assessed as hemolysis at 1.5 uM after 40 mins; type: cell-based, Erythrocyte; details: read-out: Activity; how it was run: as §2
Priestia megaterium = experiment: Antibacterial activity against Bacillus megaterium Bm11 after 18 to 20 hrs by microbroth dilution method; type: functional; how it was run: as §1
[12] = Toxicity in human erythrocytes assessed as hemolysis at 3 uM after 40 mins; type: cell-based, Erythrocyte; details: read-out: Activity; how it was run: as §2
Escherichia coli [13] = experiment: Antibacterial activity against Escherichia coli ATCC 25922 after 18 to 20 hrs by microbroth dilution method; type: functional; how it was run: as §1
Staphylococcus aureus [14] = experiment: Antibacterial activity against Staphylococcus aureus ATCC 25923 after 18 to 20 hrs by microbroth dilution method; type: functional; how it was run: as §1
Saccharomyces cerevisiae = experiment: Antifungal activity against Saccharomyces cerevisiae after 18 to 20 hrs by microbroth dilution method; type: functional; how it was run: as §3

Row | SMILES | MIC (Acinetobacter baumannii) | MIC (Pseudomonas aeruginosa [1]) | MIC (Escherichia coli [2]) | hemolysis at 40 min, 24 µM [3] | MIC (Streptococcus pyogenes) | MIC (Acinetobacter junii) | MIC (Candida albicans) | MIC (Enterococcus faecalis) | MIC [4] | hemolysis at 40 min, 12 µM [5] | MIC (Pseudomonas aeruginosa [6]) | MIC [7] | MIC (Staphylococcus capitis) | MIC [8] | MIC (Staphylococcus aureus [9]) | hemolysis at 40 min, 6 µM [10] | MIC (Pseudomonas syringae) | hemolysis at 40 min, 1.5 µM [11] | MIC (Priestia megaterium) | hemolysis at 40 min, 3 µM [12] | also measured
1 | CC[C@H](C)[C@H](NC(=O)[C@H](CCCNC(=N)N)NC(=O)[C@@H]1CCCN1C(=O)[C@H](CC(C)C)NC(=O)[C@H](Cc1ccccc1)NC(=O)[C@H](CCCCN)NC(=O)[C@H](CO)NC(=O)[C@H](Cc1ccccc1)NC(=O)[C@H](Cc1c[nH]c2ccccc12)NC(=O)[C@@H]1CCCN1C(=O)[C@@H](NC(=O)[C@@H](N)Cc1ccccc1)C(C)C)C(=O)N[C@@H](CC(C)C)C(N)=O | 48 µM (≈ 79.2 µg/mL) | > 48 µM | 24 µM (≈ 39.6 µg/mL) | 5% | 12 µM (≈ 19.8 µg/mL) | 12 µM (≈ 19.8 µg/mL) | 12 µM (≈ 19.8 µg/mL) | 48 µM (≈ 79.2 µg/mL) | 12 µM (≈ 19.8 µg/mL) | 5% | > 48 µM | 24 µM (≈ 39.6 µg/mL) | 12 µM (≈ 19.8 µg/mL) | 12 µM (≈ 19.8 µg/mL) | 24 µM (≈ 39.6 µg/mL) | 4.5% | 24 µM (≈ 39.6 µg/mL) | 2% | 3 µM (≈ 4.95 µg/mL) | 2% | MIC (Escherichia coli [13]): 48 µM (≈ 79.2 µg/mL); MIC (Staphylococcus aureus [14]): 24 µM (≈ 39.6 µg/mL); MIC (Saccharomyces cerevisiae): 12 µM (≈ 19.8 µg/mL)
2 | CC[C@H](C)[C@H](NC(=O)[C@H](CCCNC(=N)N)NC(=O)[C@H]1CCCN1C(=O)[C@H](CC(C)C)NC(=O)[C@H](Cc1ccccc1)NC(=O)[C@H](CCCCN)NC(=O)[C@H](CO)NC(=O)[C@H](Cc1ccccc1)NC(=O)[C@H](Cc1c[nH]c2ccccc12)NC(=O)[C@@H]1CCCN1C(=O)[C@@H](NC(=O)[C@@H](N)Cc1ccccc1)C(C)C)C(=O)N[C@@H](CC(C)C)C(N)=O | 48 µM (≈ 79.2 µg/mL) | > 48 µM | 48 µM (≈ 79.2 µg/mL) | 2.5% | 24 µM (≈ 39.6 µg/mL) | 24 µM (≈ 39.6 µg/mL) | 24 µM (≈ 39.6 µg/mL) | 48 µM (≈ 79.2 µg/mL) | 12 µM (≈ 19.8 µg/mL) | 2% | > 48 µM | 24 µM (≈ 39.6 µg/mL) | 24 µM (≈ 39.6 µg/mL) | 12 µM (≈ 19.8 µg/mL) | 24 µM (≈ 39.6 µg/mL) | 0.6% | > 48 µM | 0.4% | 3 µM (≈ 4.95 µg/mL) | 1.5% | MIC (Escherichia coli [13]): 24 µM (≈ 39.6 µg/mL); MIC (Staphylococcus aureus [14]): 48 µM (≈ 79.2 µg/mL); MIC (Saccharomyces cerevisiae): 12 µM (≈ 19.8 µg/mL)
3 | CC[C@@H](C)[C@@H](NC(=O)[C@@H](CCCNC(=N)N)NC(=O)CNC(=O)[C@@H](CC(C)C)NC(=O)[C@@H](Cc1ccccc1)NC(=O)[C@@H](CCCCN)NC(=O)[C@@H](CO)NC(=O)[C@@H](Cc1ccccc1)NC(=O)[C@@H](Cc1c[nH]c2ccccc12)NC(=O)[C@@H](CCC(N)=O)NC(=O)[C@H](NC(=O)[C@H](N)Cc1ccccc1)C(C)C)C(=O)N[C@H](CC(C)C)C(N)=O [listing 1 of 2 here] | – | – | – | 90% | – | – | – | – | – | 88% | – | – | – | – | – | 46% | – | 5% | – | 13% | –
4 | CC[C@@H](C)[C@@H](NC(=O)[C@@H](CCCNC(=N)N)NC(=O)CNC(=O)[C@@H](CC(C)C)NC(=O)[C@@H](Cc1ccccc1)NC(=O)[C@@H](CCCCN)NC(=O)[C@@H](CO)NC(=O)[C@@H](Cc1ccccc1)NC(=O)[C@@H](Cc1c[nH]c2ccccc12)NC(=O)[C@@H](CCC(N)=O)NC(=O)[C@H](NC(=O)[C@H](N)Cc1ccccc1)C(C)C)C(=O)N[C@H](CC(C)C)C(N)=O [listing 2 of 2 here] | 6 µM (≈ 9.84 µg/mL) | 48 µM (≈ 78.7 µg/mL) | 12 µM (≈ 19.7 µg/mL) | – | 6 µM (≈ 9.84 µg/mL) | 6 µM (≈ 9.84 µg/mL) | 6 µM (≈ 9.84 µg/mL) | 3 µM (≈ 4.92 µg/mL) | 6 µM (≈ 9.84 µg/mL) | – | > 48 µM | 3 µM (≈ 4.92 µg/mL) | 3 µM (≈ 4.92 µg/mL) | 3 µM (≈ 4.92 µg/mL) | 3 µM (≈ 4.92 µg/mL) | – | 6 µM (≈ 9.84 µg/mL) | – | 1.5 µM (≈ 2.46 µg/mL) | – | MIC (Escherichia coli [13]): 12 µM (≈ 19.7 µg/mL); MIC (Staphylococcus aureus [14]): 3 µM (≈ 4.92 µg/mL); MIC (Saccharomyces cerevisiae): 6 µM (≈ 9.84 µg/mL)
